An excerpt weighted towards active compounds, which were near 3.3% of everything screened.
Myeloid diff 2: myeloid differentiation induction | ER-HoxA9 myeloid progenitors, lysozyme-GFP differentiation, flow cytometry | calls only at 10 µM | 360,000 compounds, 1% hits;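 active = normalized GFP-positive differentiation at or above the plate's own cutoff, the solvent-only control mean plus 3 SD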;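 also: cells exposed to compound for four days before flow analysis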
NRP1-CendR mod: NRP-1/CendR interaction modulation; O14786; FAM-RPARPAR peptide binding to NRP-1, fluorescence polarization; inhibition, % at 25 µM; 360,000 compounds, 0.85% hits; AID 602438;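 active = inhibition or corrected inhibition above about 18%, plus a signal ratio from 0.5 to 1.5, limit read from the data, passing the limit was not always enough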
Target sequence (O14786 whole entry, looked up): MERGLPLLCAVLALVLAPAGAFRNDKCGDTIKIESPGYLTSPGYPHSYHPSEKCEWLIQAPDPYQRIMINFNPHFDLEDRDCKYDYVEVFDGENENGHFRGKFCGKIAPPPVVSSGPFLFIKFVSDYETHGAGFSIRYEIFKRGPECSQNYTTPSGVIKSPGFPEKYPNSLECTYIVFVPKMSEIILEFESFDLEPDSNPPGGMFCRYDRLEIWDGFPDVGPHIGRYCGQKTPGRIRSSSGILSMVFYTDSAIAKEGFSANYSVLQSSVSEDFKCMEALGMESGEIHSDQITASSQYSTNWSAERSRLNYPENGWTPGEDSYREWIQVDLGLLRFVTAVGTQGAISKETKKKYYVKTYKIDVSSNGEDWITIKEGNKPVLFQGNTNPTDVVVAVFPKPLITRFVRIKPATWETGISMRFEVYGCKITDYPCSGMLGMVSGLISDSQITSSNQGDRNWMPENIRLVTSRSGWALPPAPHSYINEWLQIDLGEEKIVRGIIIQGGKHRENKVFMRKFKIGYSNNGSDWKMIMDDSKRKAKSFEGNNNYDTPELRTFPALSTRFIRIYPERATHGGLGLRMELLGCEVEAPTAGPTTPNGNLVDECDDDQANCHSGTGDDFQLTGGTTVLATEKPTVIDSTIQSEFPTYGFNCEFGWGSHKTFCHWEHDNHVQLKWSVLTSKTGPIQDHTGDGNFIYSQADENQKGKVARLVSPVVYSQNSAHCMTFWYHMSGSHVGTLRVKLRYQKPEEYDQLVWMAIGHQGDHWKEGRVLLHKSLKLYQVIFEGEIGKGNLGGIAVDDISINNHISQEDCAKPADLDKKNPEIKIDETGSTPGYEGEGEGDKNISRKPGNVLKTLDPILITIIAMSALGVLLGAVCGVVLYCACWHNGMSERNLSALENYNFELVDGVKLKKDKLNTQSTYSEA
Arr AP2 block: blocks beta-arrestin peptide binding to AP2 adaptin | AID 504490 | 340,000 compounds, 0.31% hits | inhibition, % at 10 µM | FITC-arrestin peptide / GST-AP2 beads, flow cytometry; AP2 beta2 appendage carries R879A mutation;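 active = inhibition above a set limit, near 3 SD of compounds lacking own fluorescence, cut at about 54% in these data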;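 also: plate controls were DMSO wells for no effect and 5 µM unlabelled arrestin peptide for full effect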
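Test system: GST-tagged AP2 beta2-adaptin appendage (R879A) on 4 µm glutathione beads; also added: fluorescein-tagged arrestin peptide at 50 nM final; timing: 12 min plus 1 h, RT; signal: flow cytometry, FL1 (488/535 nm); read-out: percent drop in bead-associated FITC signal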
ATG4B inhibitor: ATG4B (human) cysteine protease inhibition. 340,000 compounds, 0.51% hits. inhibition, % at 8.33 µM. AID 504462. ATG4B cleavage of LC3-PLA2, NBD-HPC fluorescence, 1 h. Q9Y4P1; in the data active = inhibition above about 40%
ABCB6 inh 2: inhibitors of human ABC transporter ABCB6; Q9NP58; K562-ABCB6 porphyrin accumulation, flow cytometry, 1 h; active compounds read low; fluorescence ratio to DMSO, % at 10 µM; 360,000 compounds, 0.19% hits; AID 602162;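 active = fluorescence ratio to DMSO below 75%, the collection mean minus 3 SD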;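 also: signal is porphyrin accumulated inside mitochondria; 100% equals median channel fluorescence of DMSO control wells; lower ratio means ABCB6 inhibition with less porphyrin fluorescence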
Granule exo inh: blocks lytic granule exocytosis; AID 651702; TALL-104 LAMP-1 surface exposure, flow cytometry; cells stimulated with thapsigargin and PMA; inhibition, % at 10 µM; 360,000 compounds, 0.66% hits;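 active = inhibition above about 55%, limit read from the data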
The depositor's hits bear a star.

Screening COc1ccc(CCC(=O)N/N=C/c2ccc3c(c2)OCO3)cc1 returned Myeloid diff 2 inactive, NRP1-CendR mod -2, Arr AP2 block -1, ATG4B inhibitor -2, ABCB6 inh 2 98 and Granule exo inh 2.
For CCOC(=O)C(Cc1ccccc1)NC(=O)CCCC(=O)c1ccccc1 (stereo unspecified) the results were Myeloid diff 2 inactive, NRP1-CendR mod 13, Arr AP2 block 16, ATG4B inhibitor 0, ABCB6 inh 2 98 and Granule exo inh 19.
For CN(C)/C=C/c1c([N+](=O)[O-])c2ccc(O)cc2n1-c1ccccc1 the results were Myeloid diff 2 inactive, NRP1-CendR mod 33*, Arr AP2 block 38, ATG4B inhibitor 8, ABCB6 inh 2 103 and Granule exo inh 4.
COCCn1c(SCC(=O)Nc2ccccc2OC)nc2c([nH]c3ccccc32)c1=O was read as Myeloid diff 2 inactive, NRP1-CendR mod 26*, Arr AP2 block -6, ATG4B inhibitor -1, ABCB6 inh 2 85 and Granule exo inh -4.
For C=CCN(CC=C)c1nc2ccccc2nc1C(C#N)C(=O)OC(C)C (stereo unspecified) the results were Myeloid diff 2 active, NRP1-CendR mod -31, Arr AP2 block 4, ATG4B inhibitor 11, ABCB6 inh 2 120 and Granule exo inh -2.
`Cn1ccnc1SCC(=O)Nc1ccc([N+](=O)[O-])cn1` gave Myeloid diff 2 inactive, NRP1-CendR mod 3, Arr AP2 block 4, ATG4B inhibitor -6, ABCB6 inh 2 102 and Granule exo inh -6.
Screening COC/C=C/C1=CC2=CC(=O)C(C)(OC(=O)c3cnc4ccccc4n3)C(=O)C2=CN1CCCOC(C)C (stereo unspecified) returned Myeloid diff 2 inactive, NRP1-CendR mod 44*, Arr AP2 block 14, ATG4B inhibitor -8, ABCB6 inh 2 91 and Granule exo inh 6.
`O=C(CCCCCn1c(=S)[nH]c2ccc(N3CCOCC3)cc2c1=O)NC1CCN(Cc2ccccc2)CC1` gave Myeloid diff 2 inactive, NRP1-CendR mod -8, Arr AP2 block -1, ATG4B inhibitor -4, ABCB6 inh 2 97 and Granule exo inh 2.
Screening COC(=O)C1=C(C)OC(N)=C(C#N)C1c1ccccc1 (stereo unspecified) returned Myeloid diff 2 inactive, NRP1-CendR mod 6, Arr AP2 block -3, ATG4B inhibitor -6, ABCB6 inh 2 99 and Granule exo inh -4.
Screening CCc1ccccc1NC(=O)CNC(=O)c1ccc(OCc2cn3ccccc3n2)cc1 returned Myeloid diff 2 inactive, NRP1-CendR mod 7, Arr AP2 block -3, ATG4B inhibitor -9, ABCB6 inh 2 96 and Granule exo inh -26.
Screening COc1ccc(NS(=O)(=O)c2ccc(F)c(Cl)c2)cn1 returned Myeloid diff 2 inactive, NRP1-CendR mod 4, Arr AP2 block 16, ATG4B inhibitor -5, ABCB6 inh 2 114 and Granule exo inh -12.
`CCC(C)[C@H](NC(=O)Nc1cccc(Cl)c1)C(=O)O` (stereo partly specified) gave Myeloid diff 2 inactive, NRP1-CendR mod 20*, Arr AP2 block -7, ATG4B inhibitor -6, ABCB6 inh 2 103 and Granule exo inh 3.
`CCOC(=O)C1=C(C)N(CCC(=O)O)C(=O)NC1c1ccccc1Cl` (stereo unspecified) gave Myeloid diff 2 inactive, NRP1-CendR mod 1, Arr AP2 block -1, ATG4B inhibitor 5, ABCB6 inh 2 100 and Granule exo inh 14.
Cc1c(Cl)cccc1NC(=O)N1CCN(C(=O)c2ccco2)CC1 was read as Myeloid diff 2 inactive, NRP1-CendR mod -6, Arr AP2 block 15, ATG4B inhibitor -4, ABCB6 inh 2 99 and Granule exo inh 2.
`O=C(N/N=C/c1ccc(OCC(=O)N2CCCCC2)cc1)c1ccccc1O` gave Myeloid diff 2 inactive, NRP1-CendR mod -7, Arr AP2 block 40, ATG4B inhibitor 4, ABCB6 inh 2 96 and Granule exo inh -6.
Screening CCN(c1ccccc1)S(=O)(=O)c1ccc(NC(=O)c2nc(S(C)(=O)=O)ncc2Cl)cc1 returned Myeloid diff 2 inconclusive, NRP1-CendR mod 4, Arr AP2 block 25, ATG4B inhibitor 5, ABCB6 inh 2 37* and Granule exo inh 26.
For Cc1cccc(C2=N/C(=C\c3cccnc3)C(=O)O2)c1 the results were Myeloid diff 2 inactive, NRP1-CendR mod -7, Arr AP2 block 0, ATG4B inhibitor -3, ABCB6 inh 2 68* and Granule exo inh 3.
`O=S(=O)(/C(=C\c1ccc(C(F)(F)F)cc1)c1nc2ccccc2[nH]1)c1ccccc1` gave Myeloid diff 2 inconclusive, NRP1-CendR mod -5, Arr AP2 block 0, ATG4B inhibitor 1, ABCB6 inh 2 94 and Granule exo inh 70*.
Screening O=C(O)c1cccc(-n2c(-c3cnccn3)n[nH]c2=S)c1 returned Myeloid diff 2 inactive, NRP1-CendR mod -8, Arr AP2 block -23, ATG4B inhibitor 1, ABCB6 inh 2 96 and Granule exo inh 1.
`CCOc1ccccc1OCCCC(=O)N(CC)CC(=O)Nc1c(F)cccc1F` gave Myeloid diff 2 inactive, NRP1-CendR mod -4, Arr AP2 block -1, ATG4B inhibitor 7, ABCB6 inh 2 95 and Granule exo inh -5.
Screening Cc1cccc(-c2cc(C(=O)Nc3c(C)n(C)n(-c4ccccc4)c3=O)c3ccccc3n2)c1 returned Myeloid diff 2 inactive, NRP1-CendR mod 33*, Arr AP2 block -3, ATG4B inhibitor 5, ABCB6 inh 2 101 and Granule exo inh -16.
CCOC(=O)C1(Cc2ccccc2)CCN(Cc2ccc(C3CCCCO3)s2)CC1 (stereo unspecified) was read as Myeloid diff 2 inactive, NRP1-CendR mod 1, Arr AP2 block 0, ATG4B inhibitor 8, ABCB6 inh 2 99 and Granule exo inh 3.
Screening Nc1c(C(=O)O)sc2nc(-c3ccccc3)cc(-c3ccc(F)cc3)c12 returned Myeloid diff 2 active, NRP1-CendR mod -16, Arr AP2 block 9, ATG4B inhibitor 9, ABCB6 inh 2 101 and Granule exo inh 3.
For Cc1cc(C)c2nc3sc(=Cc4ccc(-c5ccccc5C(=O)O)o4)c(=O)n3c2c1 the results were Myeloid diff 2 inactive, NRP1-CendR mod -71, ABCB6 inh 2 213 and Granule exo inh 35.
N[C@@H](Cc1cc(I)c(Oc2cc(I)c(O)c(I)c2)c(I)c1)C(=O)O was read as ATG4B inhibitor 45*.
For Cc1cccc(NC(=O)CS(=O)(=O)c2cn(C)c3ccccc23)c1C the results were Myeloid diff 2 active, NRP1-CendR mod 8, Arr AP2 block 5, ATG4B inhibitor -2, ABCB6 inh 2 120 and Granule exo inh -4.
Screening CCOC(=O)c1ccc(NC(=O)CN(C)S(=O)(=O)c2ccc(OC)cc2)cc1 returned Myeloid diff 2 active, NRP1-CendR mod 4, Arr AP2 block -3, ATG4B inhibitor -4, ABCB6 inh 2 104 and Granule exo inh 8.

Assay outcomes deposited in PubChem BioAssay by several laboratories.
